Arr AP2 block: human beta-arrestin and AP2 interaction inhibition; hit rate 0.31% among 340,000; inhibition, % at 10 µM; FITC-arrestin peptide / GST-AP2 beads, flow cytometry; AP2 beta2 appendage carries R879A mutation;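 active means inhibition above a set limit, near 3 SD of compounds lacking own fluorescence, cut at about 54% in these data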;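 further: plate controls were DMSO wells for no effect and 5 µM unlabelled arrestin peptide for full effect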
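test system = AP2 appendage R879A on GSH beads | buffer or medium = PBS plus Tween 20 (0.05%) and BSA (0.1%) | incubation = 12 min plus 1 h, RT | detection = bead flow cytometry, FITC channel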
AHR act: human AHR activation | activation, % at 5 µM | hit rate 2.5% among 320,000 | AHR-responsive luciferase reporter cells, luminescence | P35869; in the data active means activation above about 47%;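 further: 0% = vehicle wells and 100% = reference agonist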
A3A deaminase: human APOBEC3A DNA deaminase inhibition; inhibition, % at 20 µM; hit rate 0.41% among 330,000; recombinant A3A, FAM/TAMRA ssDNA deamination fluorescence; P31941; AID 493011;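 active means at least 40% inhibition at 20 µM here, with at most 30% in a related deaminase screen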;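 further: plate controls were A3A with DMSO for no effect and wells lacking A3A enzyme for full effect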
A3G deaminase: blocks human APOBEC3G single-stranded DNA deamination; hit rate 0.28% among 330,000; AID 493012; recombinant A3G, ssDNA deamination FAM/TAMRA fluorescence; Q9HC16; inhibition, % at 20 µM;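 active means inhibition of at least 40% at 20 µM, with no more than 30% in the related APOBEC3A deaminase screen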;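 further: plate controls were DMSO wells with A3G for no effect and wells lacking A3G enzyme for full effect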
UCH37 inh: inhibitors of human deubiquitinating enzyme UCH37; Q9Y5K5; purified proteasome/UCH37, Ub-AMC cleavage fluorescence; inhibition, % (no concentration beside the values); hit rate 0.33% among 330,000; AID 588478;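 active means mean inhibition over replicate wells above about 20%, limit read from the data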;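 further: 0% = compound-free wells with enzyme and 100% = wells lacking proteasome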
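Assay system: Proteasome-bound UCH37. Buffer or medium: pH 7.4 Tris-HCl (50 mM) with ovalbumin, ATP-MgCl2, DTT. Incubation: 30 min preincubation with enzyme, 25 min cleavage at room temperature. Measured by: fluorescence, ex 355 nm, em 460 nm. Read-out basis: percent inhibition. Control set: wells without proteasome as full block, compound-free enzyme plus substrate as uninhibited.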
PolyA inhibitor: inhibitors of polyadenylation in S. cerevisiae. S. cerevisiae SKY197-pL101 polyadenylation reporter, beta-gal luminescence; efflux-impaired pdr1/pdr3 knockout yeast; score 100 = 6 SD above DMSO. activity score, % at 12 µM. hit rate 0.02% among 300,000;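 active means lowest replicate activity score at least 50, where 100 means six control SD above control mean; inconclusive means lowest score under 50 but half or more replicates reach 50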;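 further: yeast exposed to compound for 9 h at 30 °C; higher score means more reporter readthrough which indicates perturbed polyadenylation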
AHR act confirm: human AHR activation, confirmation; shares compounds with AHR act; human cells, AHR-responsive luciferase reporter, luminescence; activation, % at 9 µM; hit rate 87% among 2,300; in the data active means activation above about 49%;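 further: HepG2 hepatoma cells carrying a DRE-driven firefly luciferase reporter; 0% = vehicle wells and 100% = reference agonist wells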
PXR act counter: PXR activation, counter-screen for AHR activators; shares compounds with AHR act; cell-based PXR reporter, luciferase luminescence; activation, % at 11.6 µM; hit rate 88% among 2,300; AID 434939; in the data active means activation above about 11%;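 further: human hepatoma DPX-2 cells expressing full-length human PXR; 0% = DMSO and 100% = reference agonist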
A3A conf: confirmation of human APOBEC3A DNA deaminase inhibitors | inhibition, % at 20 µM | hit rate 63% among 1,400 | recombinant A3A, ssDNA deaminase UDG fluorescence assay | shares compounds with A3A deaminase;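 active means inhibition reaching a set limit, 80% of the first screen's cutoff, at 20 µM in any replicate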;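 further: plate controls were DMSO wells with A3A for no effect and wells lacking A3A enzyme for full effect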
UDG A3A counter: counter-screen for APOBEC3A inhibitors: UDG; 1,000 tested, under 10 active; shares compounds with A3A deaminase; inhibition, % at 20 µM; UDG counterscreen, FAM/TAMRA uracil oligo fluorescence; call rule not given here
Arr AP2 CP1: inhibitors of human beta-arrestin and AP2 interaction | shares compounds with Arr AP2 block | GST-AP2 beads, FITC arrestin peptide binding, flow cytometry; GST-fused beta2-adaptin appendage, R879A mutant | inhibition, % at 10 µM | hit rate 2% among 1,300 | AID 504908;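 active means inhibition above a set limit, roughly 3 SD of non-fluorescent compound noise, cut at about 38% in these data; inactive means inhibition at or below that limit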;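 further: loss of bead fluorescence from 50 nM FITC arrestin peptide bound to appendage; 0% = negative control wells and 100% = excess unlabelled arrestin peptide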
Target sequence (P63010 whole entry, looked up, the tested form may be a part, one chain of several): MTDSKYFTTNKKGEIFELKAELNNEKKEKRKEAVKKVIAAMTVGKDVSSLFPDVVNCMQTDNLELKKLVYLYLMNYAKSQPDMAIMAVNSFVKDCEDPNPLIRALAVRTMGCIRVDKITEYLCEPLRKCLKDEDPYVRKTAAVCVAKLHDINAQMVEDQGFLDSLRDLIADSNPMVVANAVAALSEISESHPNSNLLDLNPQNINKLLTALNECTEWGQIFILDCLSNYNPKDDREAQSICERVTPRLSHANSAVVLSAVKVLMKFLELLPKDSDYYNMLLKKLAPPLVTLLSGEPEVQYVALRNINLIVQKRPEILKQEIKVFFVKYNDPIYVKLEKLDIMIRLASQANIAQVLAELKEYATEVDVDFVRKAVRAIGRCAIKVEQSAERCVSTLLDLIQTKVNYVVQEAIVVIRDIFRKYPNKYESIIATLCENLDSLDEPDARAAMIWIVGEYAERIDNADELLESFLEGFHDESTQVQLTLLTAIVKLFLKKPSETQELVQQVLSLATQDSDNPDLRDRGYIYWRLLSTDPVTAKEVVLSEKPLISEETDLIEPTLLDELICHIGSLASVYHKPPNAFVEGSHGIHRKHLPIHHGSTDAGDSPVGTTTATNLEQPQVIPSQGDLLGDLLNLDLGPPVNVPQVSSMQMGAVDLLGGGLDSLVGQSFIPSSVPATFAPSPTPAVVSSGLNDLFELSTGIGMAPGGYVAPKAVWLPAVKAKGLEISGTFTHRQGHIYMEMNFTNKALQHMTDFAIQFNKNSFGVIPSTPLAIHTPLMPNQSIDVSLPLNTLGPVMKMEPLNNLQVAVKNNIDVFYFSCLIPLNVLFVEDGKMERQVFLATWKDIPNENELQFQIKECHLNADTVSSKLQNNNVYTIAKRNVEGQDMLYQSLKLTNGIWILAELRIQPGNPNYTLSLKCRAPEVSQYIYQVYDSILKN
GST GSH counter: disrupts GST binding to glutathione beads, arrestin-AP2 artifact. GST-fluorescein binding to GSH beads, fluorescence, counter-screen. shares compounds with Arr AP2 block. hit rate 2% among 1,300. inhibition, % at 10 µM;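 active means inhibition above 50%, about 3 SD of the inhibition seen with non-fluorescent compounds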;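 further: fluorescein maleimide labelled GST captured on 4 micron glutathione beads; higher means more loss of bead fluorescence from quenching or blocked binding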
UCH37 reconfirm: confirmation of human UCH37 deubiquitinating enzyme inhibitors; shares compounds with UCH37 inh; Proteasome-bound UCH37, Ub-AMC cleavage fluorescence; inhibition, % at 20 µM; hit rate 27% among 480;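 active means average inhibition over replicates above about 50%, so the earlier screening hit is confirmed, limit read from the data; inactive means the rest, counted as false positives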;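 further: based on cleavage rate fitted by regression over a 30 min kinetic read; 0% = proteasome plus Ub-AMC and 100% = Ub-AMC without proteasome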
* = called active by the depositor; i = inactive; ? = inconclusive; . = no result given. Sampled rows, rich in hits. Any-hit rate of the full collection: about 3.4%.

SMILES	Arr AP2 block	AHR act	A3A deaminase	A3G deaminase	UCH37 inh	PolyA inhibitor	A3A conf	UDG A3A counter	others
CC(=O)C(=NNc1ccccc1)Sc1nnc(C(O)c2ccccc2)n1-c1ccccc1 (stereo unspecified)	.	.	.	.	9.4	.	.	.
CC1CCCC(NC(=O)COC(=O)c2ccc([N+](=O)[O-])o2)C1C (stereo unspecified)	36.3	-0.9	3.0	13.7	12.7	.	.	.
C(=NNc1nc2ccccc2s1)c1ccc2c(c1)OCO2	.	.	.	.	-8.6	.	.	.
COc1cc(OC)cc(C(=O)Nc2ccc(-n3cnnn3)c(C)c2)c1	12.3	-10.9	-4.5	-6.7	7.8	11.8	.	.
COc1cccc(CN(CC(=O)NCc2ccc(F)cc2)C(=O)c2ccco2)c1	18.8	1.3	45.5*	-1.6	0.3	-6.8	-5.8	-2.8
COc1cccc(-c2c(C(=O)NN=C(C)c3ccco3)nnn2-c2nonc2N)c1	.	.	.	.	-4.9	.	.	.
CC(=NNC(=O)COc1ccccc1-c1ccccc1)c1ccc(O)cc1O	.	.	.	.	-2.1	.	.	.
COC(=O)CN1C(=O)S/C(=C/c2ccc(N3CCCCC3)o2)C1=O	-0.3	-2.2	-1.3	-4.2	9.4	-34.4	.	.
Nc1nonc1-n1nnc(C(=O)NN=Cc2ccccc2F)c1CN1CCc2ccccc21	.	.	.	.	4.9	.	.	.
Cc1ccc(C)c(NC(=O)CSc2ncnc3nc[nH]c23)c1	-4.3	0.3	47.2*	5.0	3.7	1.7	30.9*	-2.6
CC[n+]1c(C)n(-c2ccccc2)c2ccc(C(=O)OC)cc21	-23.0	1.3	43.6*	12.2	1.3	2.1	40.2*	-2.7
COCCOC(=O)c1[nH]c2c(c1C)C(=O)CC(c1ccco1)C2 (stereo unspecified)	9.7	56.1*	55.6*	28.3	-1.1	2.6	45.3*	-3.4
Cc1c(C=NNC(=O)c2cccc(F)c2)cnn1C	.	.	.	.	-1.7	.	.	.
CC1CCC/C(=N/NC(=O)c2ccccc2-n2cccc2)C1 (stereo unspecified)	6.2	83.0*	53.3*	16.3	.	-7.4	12.7*	-2.8	AHR act confirm=6.5;PXR act counter=11.3*
O=C(NCCc1ccccc1)C1CCC(=O)N(Cc2cccc(C(F)(F)F)c2)C1 (stereo unspecified)	0.8	.	5.5	-5.9	3.8	-2.7	.	.	Arr AP2 CP1=-4.7;GST GSH counter=0.8
Cc1ccc(SC(C)C(=O)NCc2ccncc2)cc1 (stereo unspecified)	-4.5	-1.8	49.8*	6.9	0.3	2.1	18.1	.
OC1(c2ccccc2)CC(=Nn2cnnc2)C=C1c1ccccc1 (stereo unspecified)	.	.	.	.	3.4	.	.	.
CCCn1c(NC(=S)Nc2ccccc2)nc2ccccc21	62.7*	82.7*	0.1	-9.4	-1.3	-6.5	.	.	AHR act confirm=75.2*;PXR act counter=10.5*;Arr AP2 CP1=-13.9;GST GSH counter=4.4
N#Cc1ccccc1S(=O)(=O)N1CCN(C(=O)c2cc3c(s2)CCC3)CC1	-0.2	.	51.3*	13.6	1.1	.	35.8*	1.2
O=C(O)CN1C(=O)/C(=C\c2ccccc2OCc2ccc(Cl)cc2Cl)SC1=S	0.9	81.7*	9.4	-7.8	26.2*	3.9	.	.	AHR act confirm=58.7*;PXR act counter=28.9*;UCH37 reconfirm=54.2*
Nc1nc(-c2ccccc2)nc2sc3c(c12)CCCC3	65.0*	92.4*	3.8	-1.9	-40.7	-38.1	.	.	AHR act confirm=88.8*;PXR act counter=54.5*;Arr AP2 CP1=20.8;GST GSH counter=-2.9
Cc1cccc(OCc2nc3ccccc3c(=O)n2N)c1	-1.2	21.2	3.9	-6.1	5.6	-11.7	.	.
Cc1ccccc1CCNC(=O)C1CCC(=O)N(CCc2cccc(F)c2)C1 (stereo unspecified)	7.5	.	0.5	-1.9	1.1	3.4	.	.	Arr AP2 CP1=-8.7;GST GSH counter=-4.3
CN1CCC(N(C)S(=O)(=O)c2ccc(NC(=O)c3ccc(S(=O)(=O)N(C)C)cc3)cc2)CC1	23.7	-0.3	47.3*	1.3	1.7	.	39.3*	-3.1
CC(=O)Nc1ccc(NC(=O)Nc2ccccc2C)cc1	16.8	6.8	-0.4	20.9	-1.3	-0.2	.	.
SMILES	Arr AP2 block	AHR act	A3A deaminase	A3G deaminase	UCH37 inh	PolyA inhibitor	A3A conf	UDG A3A counter	others
Cc1cc(N/N=C/c2cccc(Br)c2)nc2ccccc12	56.7*	99.7*	-1.2	-2.3	.	-1.7	.	.	AHR act confirm=97.2*;PXR act counter=33.8*;Arr AP2 CP1=5.0;GST GSH counter=0.1
CC(=O)c1sc2nc(-c3ccco3)ccc2c1N	24.6	-0.3	100.1	91.1	-29.2	0.4	.	.
C[n+]1cn(CC(O)COCc2ccccc2)c2ccccc21 (stereo unspecified)	-8.4	-0.6	56.4*	13.3	-0.2	-0.6	77.1*	3.6
Cc1ccn(C)c(=N)c1	-3.8	-0.5	48.3*	9.7	.	-6.8	56.1*	2.5
O=C1N=C(N2CCCC2C(=O)O)S/C1=C\c1ccco1 (stereo unspecified)	42.4	-0.3	43.7*	10.9	43.2*	-3.4	19.2*	2.7	UCH37 reconfirm=12.6
C=CCN1C(=O)C(Cc2ccc(F)cc2)SC1=NN=Cc1cccs1 (stereo unspecified)	.	.	.	.	1.8	.	.	.
O=C(c1ccccc1Cc1ccccc1)N1CCN(S(=O)(=O)c2ccccc2[N+](=O)[O-])CC1	-5.1	0.9	46.4*	-1.2	-0.8	5.4	22.5	11.7
C=CCc1ccccc1OCCOc1ccc([N+](=O)[O-])cc1C=NNC(N)=O	.	.	.	.	-0.3	.	.	.
O=C(Nc1ccc(Cl)cn1)c1ccccc1F	1.3	147.8*	0.0	-0.5	2.8	-1.6	.	.	AHR act confirm=77.4*;PXR act counter=21.1*
CN1CCC(N(C)S(=O)(=O)c2ccc(NC(=O)COc3cccc(Cl)c3)cc2)CC1	-2.5	1.1	-3.1	-8.0	-0.8	2.1	.	.
Cc1cc(C)nc(SCc2nc(N)nc(-c3ccccc3O)n2)n1	0.6	83.9*	7.7	0.3	-0.1	-6.7	.	.	AHR act confirm=90.8*;PXR act counter=38.2*
CCOc1ccccc1N(CC(=O)NN=Cc1cc(Br)ccc1OC)S(C)(=O)=O	.	.	.	.	3.4	.	.	.
COc1ccc(NC(=O)c2ccc3nc[nH]c3c2)cc1	60.4*	80.2*	2.8	-4.4	3.3	?	.	.	AHR act confirm=78.7*;PXR act counter=18.6*;Arr AP2 CP1=13.7;GST GSH counter=0.5
CCOc1ccc(S(=O)(=O)N(CC(=O)N/N=C/c2ccc(-c3ccc([N+](=O)[O-])cc3)o2)c2ccccc2)cc1	4.8	0.4	65.6*	23.5	.	-7.7	37.3*	4.7

Screening data as filed in PubChem BioAssay.
